Each block holds one compound with its values, some of them ahead of it. Calls of active or inactive are those of the source. The calls are words filed in the database; no cut-off is given here.
Assays:
MCF7 = experiment: Antiproliferative activity against human MCF7 cells assessed as cell viability at 10 uM measured after 72 hrs by MTS method; type: functional; conditions: read-out: Activity
Summary of the method: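 Single-concentration screen at 10 µM for 72 h. Log-phase cells plated at 5×10^3–6×10^3 per well for 24 h before dosing, five replicate wells. Viability measured by MTS: 10% MTS in fresh medium, 30 min or more at 37 °C in dark, absorbance 490 nm.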

PLC-PRF-5 = experiment: Antiproliferative activity against human PLC-PRF-5 cells assessed as cell viability measured after 72 hrs by MTS method; type: functional, cell-based; conditions: PLC-PRF-5, 72 h
Summary of the method: (§1)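 Log-phase cells plated at 5×10^3–6×10^3 per well for 24 h, then given graded compound concentrations in fresh medium for 72 h, five replicate wells. Medium replaced with medium containing 10% MTS, 30 min or more at 37 °C in dark; OD 490 nm read. IC50 by nonlinear regression; mean ± SD of at least three experiments.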

[1] = Antiproliferative activity against human HCCLM3 cells assessed as cell viability measured after 72 hrs by MTS method; type: functional, cell-based; conditions: HCCLM3, 72 h; summary of the method: as §1
BT-474 = experiment: Antiproliferative activity against human BT-474 cells assessed as cell viability measured after 72 hrs by MTS method; type: functional, cell-based; conditions: BT-474, 72 h; summary of the method: as §1
SK-BR-3 = experiment: Antiproliferative activity against human SK-BR-3 cells assessed as cell viability measured after 72 hrs by MTS method; type: functional, cell-based; conditions: SK-BR-3, 72 h; summary of the method: as §1
RKO = experiment: Antiproliferative activity against human RKO cells assessed as cell viability measured after 72 hrs by MTS method; type: functional, cell-based; summary of the method: as §1
SW-620 = experiment: Antiproliferative activity against human SW-620 cells assessed as cell viability measured after 72 hrs by MTS method; type: functional, cell-based; conditions: SW-620, 72 h; summary of the method: as §1
SW480 = experiment: Antiproliferative activity against human SW480 cells assessed as cell viability measured after 72 hrs by MTS method; type: functional, cell-based; conditions: SW480, 72 h; summary of the method: as §1
A549 = experiment: Antiproliferative activity against human A549 cells assessed as cell viability measured after 72 hrs by MTS method; type: functional, cell-based; conditions: A549, 72 h; summary of the method: as §1
NCI-H460 = experiment: Antiproliferative activity against human NCI-H460 cells assessed as cell viability measured after 72 hrs by MTS method; type: functional, cell-based; conditions: NCI-H460, 72 h; summary of the method: as §1
PANC-1 = experiment: Antiproliferative activity against human PANC-1 cells assessed as cell viability measured after 72 hrs by MTS method; type: functional, cell-based; conditions: PANC-1, 72 h; summary of the method: as §1
Sus scrofa = species: Sus scrofa; experiment: Inhibition of pig tubulin polymerization at 10 uM measured every minute for 60 mins by microplate reader method
Summary of the method: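 Kit assay with porcine tubulin (>97% pure) at 4 mg/mL in PIPES 80 mM, MgCl2 2 mM, EGTA 0.5 mM, pH 6.9, with GTP. Compound at 10 μM final (from 100 μM working solution) preincubated 5 min at 37 °C in a prewarmed plate before cold tubulin mix is added. A340 read every minute for 60 min at 37 °C.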

Tubulin (Homo sapiens) [2] = target: T1, Tubulin (Homo sapiens) (UniProt P68371+Q9H4B7+P0DPH7+P68366+Q13509+Q71U36+P04350+Q3ZCM7+P07437+P68363+Q9BQE3+Q6PEY2+Q13885+Q9BVA1+Q9BUF5); experiment: Inhibition of tubulin polymerization in human RKO cells assessed as fragmentation of microtubule at 1 uM measured 24 hrs by DAPI staining based immunoflourescence assay; type: cell-based
Summary of the method: (§2)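 RKO cells on coverslips (2.5×10^5 per well) incubated overnight, then treated for 24 h at 0.5 or 1 μM, DMSO, or 1 μM comparators. Fixed in cold methanol 10 min, permeabilized with 0.25% Triton X-100, blocked in 1% BSA at 4 °C overnight. Stained with anti-β-tubulin (1:100, 2 h RT) and Alexa Fluor 594 secondary (1:500, 1 h), nuclei with DAPI; imaged by fluorescence microscopy.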

Tubulin (Homo sapiens) [3] = target: T1, Tubulin (Homo sapiens); experiment: Inhibition of tubulin polymerization in human RKO cells assessed as morphology changed to fusiform at 1 uM measured 24 hrs by DAPI staining based immunoflourescence assay; type: cell-based; conditions: in the assay text read “changed to round from fusiform” for “changed to fusiform”; summary of the method: as §2

Structure (SMILES): COc1ccc(S(=O)(=O)Nc2cccnc2-c2cccc(OC)c2OC)cc1
viability at 10 µM (MCF7): > 70%

Structure (SMILES): COc1ccc(S(=O)(=O)Nc2cccnc2-c2ccc3c(c2)OCO3)cc1
viability at 10 µM (MCF7): > 70%

Structure (SMILES): COc1ccc(S(=O)(=O)N(c2cccnc2-c2cc(OC)ccc2OC)S(=O)(=O)c2ccc(OC)cc2)cc1
viability at 10 µM (MCF7): > 70%

Structure (SMILES): COc1ccc(S(=O)(=O)Nc2cccnc2-c2ccc(OCc3ccccc3)cc2)cc1
viability at 10 µM (MCF7): > 70%

IC50 (BT-474): > 10 µM | IC50 (SK-BR-3): > 10 µM | IC50 (SW-620): 7.89 µM | IC50 (SW480): > 10 µM | IC50 (A549): > 10 µM | IC50 (NCI-H460): > 10 µM | IC50 (PANC-1): > 10 µM
Structure (SMILES): COc1ccc(S(=O)(=O)Nc2cccnc2-c2ccccc2)cc1
IC50 (PLC-PRF-5): > 10 µM | IC50 [1]: > 10 µM | IC50 (RKO): 4.32 µM

Structure (SMILES): COc1ccc(S(=O)(=O)Nc2cccnc2-c2cccc(C#N)c2)cc1
viability at 10 µM (MCF7): > 70%

Structure (SMILES): COc1ccc(S(=O)(=O)Nc2cccnc2-c2cc(OC)cc(OC)c2)cc1
viability at 10 µM (MCF7): > 70%

IC50 (PANC-1): > 10 µM
Structure (SMILES): N#Cc1ccc(-c2ncccc2NS(=O)(=O)c2ccc(C(F)(F)F)cc2)cc1F
IC50 [1]: > 10 µM | IC50 (RKO): > 10 µM

Structure (SMILES): COc1ccc(S(=O)(=O)N(c2cccnc2-c2ccc(OC)cc2OC)S(=O)(=O)c2ccc(OC)cc2)cc1
viability at 10 µM (MCF7): > 70%

Structure (SMILES): COc1ccc(S(=O)(=O)Nc2cccnc2-c2ccccc2OC)cc1
viability at 10 µM (MCF7): > 70%

IC50 (PANC-1): > 10 µM
Structure (SMILES): N#Cc1ccc(-c2ncccc2NS(=O)(=O)c2ccc(Br)cc2)cc1F
viability at 10 µM (MCF7): > 70% | IC50 [1]: > 10 µM | IC50 (RKO): > 10 µM

IC50 (BT-474): 1.34 µM | IC50 (SK-BR-3): 0.746 µM | IC50 (SW-620): 0.607 µM | IC50 (SW480): 0.204 µM | IC50 (A549): 2.46 µM | IC50 (NCI-H460): 1.5 µM | IC50 (PANC-1): 1.09 µM
Structure (SMILES): COc1ccc(S(=O)(=O)Nc2cccnc2-c2ccc(C#N)cc2)cc1
IC50 (PLC-PRF-5): 0.816 µM | IC50 [1]: 0.747 µM | IC50 (RKO): 0.259 µM

Structure (SMILES): COc1ccc(S(=O)(=O)Nc2cccnc2-c2ccc(N)cc2)cc1
viability at 10 µM (MCF7): > 70%

Structure (SMILES): C=CCc1ccc(O)c(-c2ccc(O)c(CC=C)c2)c1 [HONOKIOL]
viability at 10 µM (MCF7): > 70%

IC50 (PANC-1): > 10 µM
Structure (SMILES): N#Cc1ccc(-c2ncccc2NS(=O)(=O)c2ccc(OC(F)(F)F)cc2)cc1F
IC50 [1]: > 10 µM | IC50 (RKO): > 10 µM

IC50 (BT-474): > 10 µM | IC50 (SK-BR-3): 6.31 µM | IC50 (SW-620): 3.62 µM | IC50 (SW480): 3.85 µM | IC50 (A549): > 10 µM | IC50 (NCI-H460): > 10 µM | IC50 (PANC-1): 7.19 µM
Structure (SMILES): COc1ccc(S(=O)(=O)Nc2cccnc2-c2ccc([N+](=O)[O-])cc2)cc1
IC50 (PLC-PRF-5): 5.3 µM | IC50 [1]: 7.6 µM | IC50 (RKO): 1.4 µM

Structure (SMILES): COc1ccc(S(=O)(=O)Nc2cccnc2-c2cccc3c2oc2ccccc23)cc1
viability at 10 µM (MCF7): > 70%

Structure (SMILES): COc1ccc(S(=O)(=O)Nc2cccnc2-c2cccnc2)cc1
viability at 10 µM (MCF7): > 70%

Structure (SMILES): COc1ccc(-c2ncccc2NS(=O)(=O)c2ccc(OC)cc2)cc1
viability at 10 µM (MCF7): > 70%

Structure (SMILES): COc1ccc(S(=O)(=O)Nc2cccnc2-c2cccc([N+](=O)[O-])c2)cc1
viability at 10 µM (MCF7): > 70%

Structure (SMILES): COc1ccc(S(=O)(=O)N(c2cccnc2-c2ccc3c(c2)OCO3)S(=O)(=O)c2ccc(OC)cc2)cc1
viability at 10 µM (MCF7): > 70%

Structure (SMILES): COc1ccc(S(=O)(=O)Nc2cccnc2-c2cccc(OC)c2)cc1
viability at 10 µM (MCF7): > 70%

Structure (SMILES): COc1ccc(S(=O)(=O)Nc2cccnc2-c2ccccc2O)cc1
viability at 10 µM (MCF7): > 70%

IC50 (PANC-1): > 10 µM
Structure (SMILES): COc1ccc(S(=O)(=O)Nc2cccnc2-c2ccc(C#N)c(F)c2)cc1OC
IC50 [1]: > 10 µM | IC50 (RKO): > 10 µM

Structure (SMILES): COc1ccc(S(=O)(=O)Nc2cccnc2-c2ccc(OC)c(OC)c2)cc1
viability at 10 µM (MCF7): > 70%

IC50 (PANC-1): > 10 µM
Structure (SMILES): Cc1ccc(S(=O)(=O)Nc2cccnc2-c2ccc(C#N)c(F)c2)cc1
viability at 10 µM (MCF7): > 70% | IC50 [1]: > 10 µM | IC50 (RKO): 9.21 µM

IC50 (PANC-1): > 10 µM
Structure (SMILES): N#Cc1ccc(-c2ncccc2NS(=O)(=O)c2ccccc2)cc1F
IC50 [1]: > 10 µM | IC50 (RKO): > 10 µM

Structure (SMILES): COc1ccc(S(=O)(=O)Nc2cccnc2-c2ccncc2)cc1
viability at 10 µM (MCF7): > 70%

Structure (SMILES): COc1ccc(S(=O)(=O)Nc2cccnc2-c2c(OC)cccc2OC)cc1
viability at 10 µM (MCF7): > 70%

IC50 (BT-474): > 10 µM | IC50 (SK-BR-3): > 10 µM | IC50 (SW-620): 6.82 µM | IC50 (SW480): 9.21 µM | IC50 (A549): > 10 µM | IC50 (NCI-H460): > 10 µM | IC50 (PANC-1): > 10 µM
Structure (SMILES): COc1ccc(S(=O)(=O)Nc2cccnc2-c2ccc(C(F)(F)F)cc2)cc1
IC50 (PLC-PRF-5): > 10 µM | IC50 [1]: > 10 µM | IC50 (RKO): 4.05 µM

Structure (SMILES): COc1ccc(S(=O)(=O)Nc2cccnc2-c2cccc(O)c2)cc1
viability at 10 µM (MCF7): > 70%

Structure (SMILES): COc1ccc(S(=O)(=O)Nc2cccnc2-c2ccnnc2)cc1
viability at 10 µM (MCF7): > 70%

Structure (SMILES): COc1ccc(S(=O)(=O)Nc2cccnc2-c2cccc(N)c2)cc1
viability at 10 µM (MCF7): > 70%

Structure (SMILES): COc1ccc(S(=O)(=O)Nc2cccnc2-c2cc(OC)c(OC)c(OC)c2)cc1
viability at 10 µM (MCF7): > 70%

Structure (SMILES): COc1ccc(S(=O)(=O)Nc2cccnc2-c2ccc(OC)cc2OC)cc1
viability at 10 µM (MCF7): > 70%

Structure (SMILES): COc1ccc(S(=O)(=O)Nc2cccnc2-c2cc(OC)ccc2OC)cc1
viability at 10 µM (MCF7): > 70%

Structure (SMILES): COc1ccc(S(=O)(=O)N(c2cccnc2-c2cccc(OC)c2OC)S(=O)(=O)c2ccc(OC)cc2)cc1
viability at 10 µM (MCF7): > 70%

IC50 (PANC-1): 10 µM
Structure (SMILES): N#Cc1ccc(-c2ncccc2NS(=O)(=O)c2ccc3ccccc3c2)cc1F
IC50 [1]: 8.87 µM | IC50 (RKO): 2.92 µM

inhibition (Sus scrofa): inactive | inhibition (Tubulin (Homo sapiens) [2]): inactive | inhibition (Tubulin (Homo sapiens) [3]): inactive
Structure (SMILES): CC(=O)O[C@H]1C(=O)[C@@]2(C)[C@H]([C@H](OC(=O)c3ccccc3)[C@]3(O)C[C@H](OC(=O)[C@H](O)[C@@H](NC(=O)c4ccccc4)c4ccccc4)C(C)=C1C3(C)C)[C@]1(OC(C)=O)CO[C@@H]1C[C@@H]2O

Structure (SMILES): COc1ccc(S(=O)(=O)Nc2cccnc2-c2ccc(O)cc2)cc1
viability at 10 µM (MCF7): > 70%

IC50 (PANC-1): > 10 µM
Structure (SMILES): N#Cc1ccc(-c2ncccc2NS(=O)(=O)c2ccc(Cl)cc2)cc1F
viability at 10 µM (MCF7): > 70% | IC50 [1]: > 10 µM | IC50 (RKO): > 10 µM

From ChEMBL document CHEMBL4819012, “Discovery of novel 2-aryl-3-sulfonamido-pyridines (HoAns) as microtubule polymerization inhibitors with potent antitumor activities” (Eur J Med Chem, 2021)
